# Measurements published in ChEMBL document CHEMBL1143007, “Synthesis and evaluation of 4/5-hydroxy-2,3-diaryl(substituted)-cyclopent-2-en-1-ones as cis-restricted analogues of combretastatin A-4 as novel anticancer agents” (J Med Chem, 2007).
# What was measured:
# DU-145 = assay: Cytotoxicity against human DU145 cells after 72 hrs by MTT assay; format: cell-based
# In short: (§1)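 MTT assay. Cells seeded at 5000-10 000 per well and incubated at 37 °C in CO₂ with compound at 1-100 µg/mL in triplicate wells for 72 h, then MTT added. Absorbance read at 540 nm; % cytotoxicity = 100 × (1 − treated/control). IC50 obtained by nonlinear regression; NA means IC50 above 100 µg/mL.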
# MIA PaCa-2 = assay: Cytotoxicity against human MiaPaCa2 cells after 72 hrs by MTT assay; format: cell-based; in short: as §1
# KB = assay: Cytotoxicity against human KB cells after 72 hrs by MTT assay; format: cell-based; in short: as §1
# [1] = Cytotoxicity against human PA1 cells after 72 hrs by MTT assay; format: cell-based, PA-1; in short: as §1
# HT-29 = assay: Cytotoxicity against human HT29 cells after 72 hrs by MTT assay; format: cell-based; in short: as §1
# [2] = Cytotoxicity against human Hep2 cells after 72 hrs by MTT assay; format: cell-based, HEp-2; in short: as §1
# L132 = assay: Cytotoxicity against human L132 cells after 72 hrs by MTT assay; format: cell-based; in short: as §1
# HEK293 = assay: Cytotoxicity against human HEK293 cells after 72 hrs by MTT assay; format: cell-based; in short: as §1
# [3] = Cytotoxicity against human ECV304 cells after 72 hrs by MTT assay; format: cell-based, ECV-304; in short: as §1
# [4] = Homo sapiens, DU-145, 72 h, read-out: IC50
# [5] = Homo sapiens, MIA PaCa-2, 72 h, read-out: IC50
# [6] = Homo sapiens, KB, 72 h, read-out: IC50
# [7] = Homo sapiens, PA-1, 72 h, read-out: IC50
# [8] = Homo sapiens, HT-29, 72 h, read-out: IC50
# [9] = Homo sapiens, HEp-2, 72 h, read-out: IC50
# [10] = Homo sapiens, L132, 72 h, read-out: IC50
# [11] = Homo sapiens, HEK293, 72 h, read-out: IC50
# [12] = Homo sapiens, ECV-304, 72 h, read-out: IC50
Compound,IC50 (DU-145; [4]),IC50 (MIA PaCa-2; [5]),IC50 (KB; [6]),"IC50 [1, 7]",IC50 (HT-29; [8]),"IC50 [2, 9]",IC50 (L132; [10]),IC50 (HEK293; [11]),"IC50 [3, 12]",IC50 (DU-145; du-145),IC50 (MIA PaCa-2; mia paca-2),IC50 (KB; kb),IC50 ([1]; pa-1),IC50 (HT-29; ht-29),IC50 ([2]; hep-2),IC50 (L132; l132),IC50 (HEK293; hek293),IC50 ([3]; ecv-304)
COc1ccc(C2=C(c3cc(OC)c(OC)c(OC)c3)/C(=N\O)CC2O)cc1O (centres undefined),23 µg/mL,> 100 µg/mL,10 µg/mL,3.7 µg/mL,9 µg/mL,< 1 µg/mL,8 µg/mL,> 100 µg/mL,> 100 µg/mL,,,,,,,,,
COc1ccc(C2=C(c3cc(OC)c(OC)c(OC)c3)/C(=N\O)C(O)C2)cc1Cl (centres undefined),16 µg/mL,33 µg/mL,9.8 µg/mL,> 100 µg/mL,< 1 µg/mL,< 1 µg/mL,< 1 µg/mL,50 µg/mL,18.5 µg/mL,,,,,,,,,
O/N=C1/CC(O)C(c2ccccc2)=C1c1ccccc1 (centres undefined),> 100 µg/mL,> 100 µg/mL,> 100 µg/mL,> 100 µg/mL,> 100 µg/mL,> 100 µg/mL,> 100 µg/mL,> 100 µg/mL,> 100 µg/mL,,,,,,,,,
COc1cc(C2=C(c3ccc(SC)cc3)CC(O)/C2=N/O)cc(OC)c1OC (centres undefined),2.5 µg/mL,40 µg/mL,15 µg/mL,25.3 µg/mL,36 µg/mL,< 1 µg/mL,> 100 µg/mL,27 µg/mL,57 µg/mL,,,,,,,,,
COc1ccc(C2=C(c3cc(OC)c(OC)c(OC)c3)C(=O)C(OC(C)=O)C2)cc1OC(C)C (centres undefined),> 100 µg/mL,> 100 µg/mL,> 100 µg/mL,> 100 µg/mL,> 100 µg/mL,> 100 µg/mL,> 100 µg/mL,> 100 µg/mL,> 100 µg/mL,,,,,,,,,
COc1ccc(C2=C(c3cc(OC)c(OC)c(OC)c3)C(=O)C(O)C2)cc1Cl (centres undefined),40 µg/mL,> 100 µg/mL,2.5 µg/mL,> 100 µg/mL,< 1 µg/mL,< 1 µg/mL,< 1 µg/mL,> 100 µg/mL,20 µg/mL,,,,,,,,,
COc1ccc(C2=C(c3cc(OC)c(OC)c(OC)c3)C(=O)C(O)C2)cc1NC(=O)c1ccccc1 (centres undefined),> 100 µg/mL,> 100 µg/mL,> 100 µg/mL,> 100 µg/mL,> 100 µg/mL,> 100 µg/mL,> 100 µg/mL,> 100 µg/mL,> 100 µg/mL,,,,,,,,,
COc1ccc(C2=C(c3cc(OC)c(OC)c(OC)c3)C(=O)CC2O[Si](C)(C)C(C)(C)C)cc1O (centres undefined),75 µg/mL,55 µg/mL,6.5 µg/mL,14 µg/mL,38 µg/mL,14.5 µg/mL,< 1 µg/mL,42 µg/mL,30 µg/mL,,,,,,,,,
COc1ccc(C2=C(c3cc(OC)c(OC)c(OC)c3)C(=O)CC2O)cc1 (centres undefined),18.7 µg/mL,> 100 µg/mL,,3.38 µg/mL,15 µg/mL,> 100 µg/mL,10 µg/mL,10 µg/mL,> 100 µg/mL,,,,,,,,,
COc1ccc(C2=C(c3cc(OC)c(OC)c(OC)c3)/C(=N\O)CC2OC(C)=O)cc1O (centres undefined),23 µg/mL,< 1 µg/mL,< 1 µg/mL,< 1 µg/mL,< 1 µg/mL,> 100 µg/mL,< 1 µg/mL,> 6.06 µg/mL,> 100 µg/mL,,,,,,,,,
COc1cc(C2=C(c3cc(C)c(OC)c(C)c3)C(O)CC2=O)cc(OC)c1OC (centres undefined),> 100 µg/mL,> 100 µg/mL,> 100 µg/mL,> 100 µg/mL,> 100 µg/mL,> 100 µg/mL,> 100 µg/mL,> 100 µg/mL,> 100 µg/mL,,,,,,,,,
COCOc1cc(C2=C(c3cc(OC)c(OC)c(OC)c3)C(=O)CC2O[Si](C)(C)C(C)(C)C)ccc1OC (centres undefined),34 µg/mL,50 µg/mL,33 µg/mL,13.5 µg/mL,43 µg/mL,12 µg/mL,32 µg/mL,> 100 µg/mL,40 µg/mL,,,,,,,,,
COc1ccc(C2=C(c3cc(OC)c(OC)c(OC)c3)/C(=N\O)CC2OC(C)=O)cc1 (stereo in doubt; 22),,,,,,,,,,20 µg/mL,1 µg/mL,5 µg/mL,20 µg/mL,1.5 µg/mL,3 µg/mL,20 µg/mL,32 µg/mL,4 µg/mL
COc1cc(C2=C(c3cc(C)c(OC)c(C)c3)C(OC(C)=O)CC2=O)cc(OC)c1OC (centres undefined),> 100 µg/mL,> 100 µg/mL,> 100 µg/mL,> 100 µg/mL,> 100 µg/mL,> 100 µg/mL,> 100 µg/mL,> 100 µg/mL,> 100 µg/mL,,,,,,,,,
COc1ccc(C2=C(c3cc(OC)c(OC)c(OC)c3)C(=O)C(OC(C)=O)C2)cc1NC=O (centres undefined),> 100 µg/mL,2 µg/mL,8 µg/mL,5 µg/mL,< 1 µg/mL,3.27 µg/mL,2 µg/mL,4.16 µg/mL,,,,,,,,,,
COc1ccc(C2=C(c3cc(OC)c(OC)c(OC)c3)C(=O)CC2O[Si](C)(C)C(C)(C)C)cc1 (centres undefined),> 100 µg/mL,> 100 µg/mL,> 100 µg/mL,> 100 µg/mL,> 100 µg/mL,> 100 µg/mL,> 100 µg/mL,> 100 µg/mL,> 100 µg/mL,,,,,,,,,
COC(=O)c1cc(C2=C(c3cc(OC)c(OC)c(OC)c3)C(=O)CC2O[Si](C)(C)C(C)(C)C)ccc1OC (centres undefined),> 100 µg/mL,> 100 µg/mL,> 100 µg/mL,> 100 µg/mL,> 100 µg/mL,> 100 µg/mL,> 100 µg/mL,> 100 µg/mL,> 100 µg/mL,,,,,,,,,
C=CCOc1cc(C2=C(c3cc(OC)c(OC)c(OC)c3)C(=O)C(O)C2)ccc1OC (centres undefined),> 100 µg/mL,> 100 µg/mL,> 100 µg/mL,> 100 µg/mL,> 100 µg/mL,> 100 µg/mL,> 100 µg/mL,> 100 µg/mL,> 100 µg/mL,,,,,,,,,
COc1ccc(OC)c(C2=C(c3cc(OC)c(OC)c(OC)c3)C(=O)CC2O[Si](C)(C)C(C)(C)C)c1 (centres undefined),100 µg/mL,> 100 µg/mL,10 µg/mL,17 µg/mL,5 µg/mL,19 µg/mL,100 µg/mL,9.5 µg/mL,6.5 µg/mL,,,,,,,,,
COc1ccc(C2=C(c3cc(OC)c(OC)c(OC)c3)/C(=N\O)CC2OC(C)=O)cc1 (stereo in doubt; 40),21 µg/mL,< 1 µg/mL,,,< 1 µg/mL,,,22 µg/mL,,,,< 1 µg/mL,< 1 µg/mL,,< 1 µg/mL,< 1 µg/mL,,60 µg/mL
C=CCOc1cc(C2=C(c3cc(OC)c(OC)c(OC)c3)/C(=N\O)C(O)C2)ccc1OC (centres undefined),> 100 µg/mL,> 100 µg/mL,> 100 µg/mL,> 100 µg/mL,> 100 µg/mL,> 100 µg/mL,> 100 µg/mL,> 100 µg/mL,> 100 µg/mL,,,,,,,,,
COc1ccc(C2=C(c3cc(OC)c(OC)c(OC)c3)/C(=N\O)C(O)C2)cc1OC(C)C (centres undefined),81 µg/mL,98 µg/mL,95 µg/mL,61 µg/mL,69 µg/mL,40 µg/mL,75 µg/mL,36.8 µg/mL,96 µg/mL,,,,,,,,,
COc1ccc(C2=C(c3cc(OC)c(OC)c(OC)c3)/C(=N\O)C(O)C2)cc1F (centres undefined),10 µg/mL,94 µg/mL,< 1 µg/mL,> 100 µg/mL,< 1 µg/mL,< 1 µg/mL,< 1 µg/mL,> 100 µg/mL,43 µg/mL,,,,,,,,,
COc1ccc(C2=C(c3cc(OC)c(OC)c(OC)c3)CC(O)C2=O)cc1N (centres undefined),41 µg/mL,> 100 µg/mL,< 1 µg/mL,20 µg/mL,< 1 µg/mL,16 µg/mL,54 µg/mL,> 100 µg/mL,> 100 µg/mL,,,,,,,,,
COc1cc(C2=C(c3ccc(OCC(=O)[O-])cc3)C(O)CC2=O)cc(OC)c1OC.[Na+] (centres undefined),> 100 µg/mL,> 100 µg/mL,> 100 µg/mL,,,> 100 µg/mL,,> 100 µg/mL,,,,,,,,,,
COc1cc(C2=C(c3cc(C)c(OC)c(C)c3)C(O[Si](C)(C)C(C)(C)C)CC2=O)cc(OC)c1OC (centres undefined),> 100 µg/mL,,40 µg/mL,32 µg/mL,10 µg/mL,26 µg/mL,> 100 µg/mL,29 µg/mL,15 µg/mL,,,,,,,,,
COc1ccc(C2=C(c3cc(OC)c(OC)c(OC)c3)C(=O)C(OC(C)=O)C2)cc1 (centres undefined),> 100 µg/mL,< 1 µg/mL,72 µg/mL,< 1 µg/mL,< 1 µg/mL,18 µg/mL,> 100 µg/mL,,18 µg/mL,,,,,,,,,
COc1ccc(C2=C(c3cc(OC)c(OC)c(OC)c3)/C(=N\O)C(OC(C)=O)C2)cc1 (centres undefined),> 100 µg/mL,< 1 µg/mL,69 µg/mL,< 1 µg/mL,1 µg/mL,100 µg/mL,,25.6 µg/mL,> 100 µg/mL,,,,,,,,,
COc1ccc(C2=C(c3cc(OC)c(OC)c(OC)c3)/C(=N\O)CC2O)cc1 (centres undefined),34.2 µg/mL,> 100 µg/mL,,2.35 µg/mL,15 µg/mL,> 100 µg/mL,11 µg/mL,> 100 µg/mL,> 100 µg/mL,,,,,,,,,
COc1ccc(C2=C(c3cc(OC)c(OC)c(OC)c3)/C(=N\O)CC2O[Si](C)(C)C(C)(C)C)cc1OC (centres undefined),60 µg/mL,15 µg/mL,15 µg/mL,,20 µg/mL,32 µg/mL,60 µg/mL,70 µg/mL,36 µg/mL,,,,,,,,,
